Source: PubChem BioAssay (several laboratories)
Only some compounds are listed: those with a hit (about 2% of all), similar ones and a draw of the others.
PAD4 FP inh = human PAD4 inhibitors, primary screen, biochemical, fluorescence polarization, 1536-well format | recombinant PAD4, RCA probe fluorescence polarization | 330,000 tested, 0.41% active | inhibition, % at 6.36 µM | Protein-arginine deiminase type-4 (Homo sapiens), Q9UM07 | AID 485272, 2010;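 active means percent inhibition above a cutoff equal to the mean of all tested compounds plus 3 SD, cut at about 15% in these data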
Target sequence (Q9UM07 whole entry, looked up): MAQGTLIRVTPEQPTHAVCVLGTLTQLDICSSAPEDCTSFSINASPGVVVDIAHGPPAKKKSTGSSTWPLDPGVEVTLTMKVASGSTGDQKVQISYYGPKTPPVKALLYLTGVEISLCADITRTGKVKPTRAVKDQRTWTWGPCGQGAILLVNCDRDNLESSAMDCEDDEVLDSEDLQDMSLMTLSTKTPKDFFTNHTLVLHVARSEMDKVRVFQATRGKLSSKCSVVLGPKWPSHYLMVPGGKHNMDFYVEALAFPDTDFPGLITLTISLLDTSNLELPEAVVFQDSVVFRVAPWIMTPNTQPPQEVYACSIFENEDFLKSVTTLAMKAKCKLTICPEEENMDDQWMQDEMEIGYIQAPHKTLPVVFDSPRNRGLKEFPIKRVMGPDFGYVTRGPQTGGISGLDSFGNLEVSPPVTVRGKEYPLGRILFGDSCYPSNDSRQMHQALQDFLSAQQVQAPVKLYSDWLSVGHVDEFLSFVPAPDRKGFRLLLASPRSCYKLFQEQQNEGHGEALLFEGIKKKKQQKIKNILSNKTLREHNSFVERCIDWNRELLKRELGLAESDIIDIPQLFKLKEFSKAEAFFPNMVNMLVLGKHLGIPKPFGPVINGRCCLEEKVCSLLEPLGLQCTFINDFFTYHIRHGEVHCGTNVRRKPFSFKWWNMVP
UCH37 inh = inhibitors of human UCH37 deubiquitinase, primary screen, biochemical, Ub-AMC cleavage, fluorescence | 330,000 tested, 0.33% active | Ubiquitin carboxyl-terminal hydrolase isozyme L5 (Homo sapiens), Q9Y5K5 | purified proteasome/UCH37 | inhibition, % (test concentration not listed);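 active means mean inhibition over replicate wells above about 20%, limit read from the data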
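Schedule: 30 min plus 25 min, room temperature / Material: human UCH37 within purified proteasomes / Technique: AMC fluorescence intensity at 355/460 nm / Buffer or medium: pH 7.4 Tris-HCl (50 mM) with ovalbumin, ATP-MgCl2, DTT / Controls: wells without proteasome as full block, compound-free enzyme plus substrate as uninhibited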
Fh CTSL1 inh = Fasciola hepatica cathepsin L1 inhibitors, primary screen, counter-screen for PFM18AAP inhibitor project, biochemical, QFRET, fluorogenic peptide substrate; 300,000 tested, 0.49% active; AID 1906, 2009; inhibition, % at 5.96 µM; recombinant F. hepatica cathepsin L1, Z-Leu-Arg-MCA fluorescence;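 active means inhibition above the mean of all tested compounds plus 3 SD, set per screening campaign, cut at about 17% in these data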
GSTO1 inh = inhibitors of recombinant GSTO1, primary screen, counter-screen for RBBP9 inhibitor project, biochemical, fluorescence polarization | activity-based probe fluorescence polarization | inhibition, % at 5.96 µM | 300,000 tested, 1.1% active;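 active means inhibition above the campaign mean inhibition plus 3 SD, cut at about 35% in these data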
PP5 primary = PP5 phosphatase inhibitors, primary screen, biochemical, fluorescence. Serine/threonine-protein phosphatase 5 (Homo sapiens), P53041. purified PP5c, OMFP substrate fluorescence. inhibition, % at 6.7 µM. 320,000 tested, 0.18% active. AID 1987, 2009;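 active means inhibition above the campaign's mean inhibition across all tested compounds plus 3 SD, cut at about 9.5% in these data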
Apaf1 inhib = inhibitors of human Apaf-1 apoptosome, primary screen, biochemical, DEVD-Rh110 fluorescence, uHTS | Apoptotic protease-activating factor 1 (Homo sapiens), O14727 | reconstituted apoptosome caspase-3 activity | inhibition, % at 20 µM | 330,000 tested, 0.71% active | AID 489030, 2010; active means inhibition of at least 40% at 20 µM
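Material: biochemical Apaf-1 apoptosome reconstitution. Medium: Hepes buffer, pH 7.5. Also added: cytochrome c activation, bis-DEVD rhodamine 110 substrate. Timing: 30 min compound preincubation, 50 min activation, room temperature. Measured by: rhodamine 110 fluorescence at Ex 480/Em 540 nm.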
GSTO1 confirm = GSTO1 inhibitor hit confirmation, counter-screen for RBBP9 inhibitor project, biochemical, fluorescence polarization, triplicate. shares compounds with GSTO1 inh. AID 2176, 2009. inhibition, % at 5.96 µM. 2,400 tested, 54% active. recombinant GSTO1, probe fluorescence polarization;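 active means inhibition above the primary screen's cutoff, its mean inhibition plus 3 SD, cut at about 35% in these data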;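 further: loss of polarization as inhibitors block binding of rhodamine sulfonate ester activity probe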
PP5 conf = PP5 phosphatase inhibitors, confirmation, biochemical, fluorescence, human | shares compounds with PP5 primary | Purified PP5, fluorogenic phosphatase substrate | inhibition, % at 6.7 µM | 460 tested, 22% active | AID 2331, 2010; in the data active means inhibition above about 9.5%
PP1 inh counter = PP1 phosphatase inhibitors, counter-screen for PP5 inhibitor project, biochemical, fluorescence, triplicate. shares compounds with PP5 primary. PP1 enzyme, fluorescent phosphatase substrate. inhibition, % at 6.7 µM. 460 tested, 4% active; in the data active means inhibition above about 16%
PAD4 confirm = human PAD4 inhibitors, confirmation, biochemical, fluorescence polarization. shares compounds with PAD4 FP inh. inhibition, % at 6.36 µM. AID 488796, 2010. recombinant PAD4, RCA probe fluorescence polarization. 1,200 tested, 28% active;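 active means mean inhibition across replicates above the hit cutoff set by the earlier primary screen, cut at about 15% in these data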;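 further: inhibitors block active-site labeling by the probe so polarization falls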
Apaf-1 inh conf2 = Apaf-1 inhibitors, single-dose retest, confirmation, biochemical, fluorescence, DEVD-Rh110, 20 µM. reconstituted apoptosome, caspase-3 DEVD-Rh110 fluorescence. shares compounds with Apaf1 inhib. 1,800 tested, 25% active. inhibition, % at 20 µM;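 active means mean inhibition of at least 40% at 20 µM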
Rh110 interf inh = Rh110 fluorescence interference by putative Apaf-1 inhibitors, confirmation, artefact control for Apaf-1 inhibitor project, biochemical, 20 µM; shares compounds with Apaf1 inhib; quenched caspase reaction; activation (fluorescence interference), % at 20 µM; 1,800 tested, under 10 active; AID 504615, 2011;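 active means signal rise of 40% or more at 20 µM, treated as a fluorescence artifact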
Apaf1 inh interf = fluorescence interference of Apaf-1 inhibitor hits, dose response, artefact control for Apaf-1 inhibitor project; shares compounds with Apaf1 inhib; fluorescence interference counterscreen, Apaf-1 assay format; IC50, µM; 460 tested, under 10 active; AID 588538, 2011; call rule not given here
Of the large screens only hits and unclear results are named; the others gave an inactive call (follow-up assays come after a bar, where shown).

CC(CC(=O)Nc1cc(C)cc(C)c1)=NNC(=O)c1ccccn1	none (no result: PAD4 FP inh, Fh CTSL1 inh, GSTO1 inh, PP5 primary, Apaf1 inhib)
CC(C)(C)OC(=O)NCCc1nnc(SCc2ccc(Cl)cc2)o1	none
Cc1ccc(S(=O)(=O)/N=C2\C=C(Nc3cccc(C(=O)O)c3)C(=O)c3ccccc32)c(C)c1	PAD4 FP inh 66, Fh CTSL1 inh 46, GSTO1 inh 93, PP5 primary 9.8, Apaf1 inhib 90 (no result: UCH37 inh) | GSTO1 confirm 91 | PP5 conf 36 | PP1 inh counter inactive | PAD4 confirm 50 | Apaf-1 inh conf2 85 | Rh110 interf inh inactive
CN(C)CCC(=O)N1c2ccccc2Sc2ccc(C(F)(F)F)cc21	none
Cc1ccc(S(=O)(=O)/N=C2\C(=O)c3ccccc3C([O-])=C2n2cc[n+](CCC(C)C)c2)cc1	UCH37 inh 31, GSTO1 inh 76, Apaf1 inhib 57 | GSTO1 confirm 71 | Apaf-1 inh conf2 68 | Rh110 interf inh inactive | Apaf1 inh interf inactive
O=C1c2ccccc2CSc2c(O)cccc21	none
CC1CCC(C(=O)NC(C(=O)NCCCN2CCOCC2)C(C)C)CC1 (configuration not stated)	none
CN1CCN(C2=C(NS(=O)(=O)c3ccccc3)C(=O)c3ccccc3C2=O)CC1	GSTO1 inh 46, Apaf1 inhib 79 | GSTO1 confirm inactive | Apaf-1 inh conf2 45 | Rh110 interf inh inactive | Apaf1 inh interf inactive
Nc1c(N2CCCC2)cc(Cl)c2nonc12	UCH37 inh 87, Fh CTSL1 inh 95, GSTO1 inh 95, Apaf1 inhib 96 | GSTO1 confirm 49 | Apaf-1 inh conf2 75 | Rh110 interf inh inactive | Apaf1 inh interf inactive
COC(=O)c1ccccc1NC1=C/C(=N\S(=O)(=O)c2ccc(C(=O)O)cc2)c2ccccc2C1=O	PAD4 FP inh 25, UCH37 inh 90, Fh CTSL1 inh 47, GSTO1 inh 86, Apaf1 inhib 95 | GSTO1 confirm 85 | PAD4 confirm 66 | Apaf-1 inh conf2 97 | Rh110 interf inh inactive | Apaf1 inh interf inactive
CCc1ccc(S(=O)(=O)/N=C2\C=C(Nc3ccc(C(=O)O)cc3)C(=O)c3ccccc32)cc1	PAD4 FP inh 69, Fh CTSL1 inh 79, GSTO1 inh 94, PP5 primary 11, Apaf1 inhib 96 (no result: UCH37 inh) | GSTO1 confirm 91 | Apaf-1 inh conf2 89 | Rh110 interf inh inactive | Apaf1 inh interf inactive
CCCCn1c(NC(=O)c2ccccc2Cl)c(C#N)c2nc3ccccc3nc21	PAD4 FP inh 72, GSTO1 inh 94, PP5 primary 12, Apaf1 inhib 93 | GSTO1 confirm 64 | PP5 conf 40 | PP1 inh counter 27 | PAD4 confirm 29 | Apaf-1 inh conf2 59 | Rh110 interf inh inactive | Apaf1 inh interf inactive
CCOC(=O)Cc1csc(NC(=O)NC2(C(F)(F)F)Oc3ccccc3O2)n1	none
Cn1nc([N+](=O)[O-])nc1Sc1cccc2cccnc12	none
Cc1cc(C)nc(N=C(NC(=O)c2ccccc2)Nc2ccccc2)n1	none (no result: PAD4 FP inh, Fh CTSL1 inh, GSTO1 inh, PP5 primary, Apaf1 inhib)
CC(=NNC(=O)c1cc(C)[nH]n1)c1ccco1	none (no result: PAD4 FP inh, Fh CTSL1 inh, GSTO1 inh, PP5 primary, Apaf1 inhib)
Nc1nnc(CC(=O)NN=Cc2ccc(-c3ccccc3Cl)o2)s1	none (no result: PAD4 FP inh, Fh CTSL1 inh, GSTO1 inh, PP5 primary, Apaf1 inhib)
Clc1cccc(C=NNc2nnc(Cl)c3ccccc23)c1	none (no result: PAD4 FP inh, Fh CTSL1 inh, GSTO1 inh, PP5 primary, Apaf1 inhib)
O=C1CCN2C=Nc3cccc4ccc1c2c34	GSTO1 inh 40, Apaf1 inhib 43 | GSTO1 confirm inactive | Apaf-1 inh conf2 inactive | Rh110 interf inh inactive
Oc1ccc(NCc2cccc(OCc3ccccc3)c2)cc1	GSTO1 inh 82, Apaf1 inhib 91 | GSTO1 confirm inactive | Apaf-1 inh conf2 inactive | Rh110 interf inh inactive
COc1cc(C=NNc2ncc(C(F)(F)F)cc2Cl)cc(OC)c1O	none (no result: PAD4 FP inh, Fh CTSL1 inh, GSTO1 inh, PP5 primary, Apaf1 inhib)
Cc1ccc(S(=O)(=O)/N=C2\C=C(Nc3cccc(C(=O)O)c3)C(=O)c3ccccc32)cc1	PAD4 FP inh 63, Fh CTSL1 inh 63, GSTO1 inh 90, Apaf1 inhib 94 (no result: UCH37 inh) | GSTO1 confirm 85 | PAD4 confirm 46 | Apaf-1 inh conf2 98 | Rh110 interf inh inactive | Apaf1 inh interf inactive
CCCC[n+]1ccn(C2=C([O-])c3ccccc3C(=O)/C2=N\S(=O)(=O)c2ccc(Br)cc2)c1	GSTO1 inh 78, Apaf1 inhib 59 | GSTO1 confirm 74 | Apaf-1 inh conf2 68 | Rh110 interf inh inactive | Apaf1 inh interf inactive
Cc1ccc(OCC(=O)NN=Cc2ccco2)cc1	none (no result: PAD4 FP inh, Fh CTSL1 inh, GSTO1 inh, PP5 primary, Apaf1 inhib)
CC1CN(Cc2c(O)ccc3c2oc(=O)c2ccccc23)CC(C)O1 (configuration not stated)	GSTO1 inh 42, Apaf1 inhib 44 | GSTO1 confirm 46 | Apaf-1 inh conf2 inactive | Rh110 interf inh inactive
